Assay results taken from ChEMBL document CHEMBL2062482 (J Med Chem, 2012).

Columns and labels:
Mus musculus [1] = test: AUC in mouse at 100 mg/kg, po; type: ADME, organism-based, Plasma; set-up: dose 100 mg/kg, route oral; conditions: in vivo
Summary of the method: (§1)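 Female mice given the mono-TFA salt orally at 100 mg/kg as a solution in PBS.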

Cynomolgus monkey [2] = test: Terminal half life in cynomolgus monkey at 1 mg/kg, iv; type: ADME, organism-based, Macaca fascicularis; set-up: dose 1 mg/kg, route intravenous; conditions: in vivo
Summary of the method: (§2)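 Single IV bolus, plasma sampled serially to 24 h post-dose, drug measured by LC-MS/MS, parameters by non-compartmental analysis. Rats and monkeys n = 3 per dose, dogs n = 3 at 1 mg/kg and n = 2 at 20 mg/kg. Nude mice n = 27 per dose level, n = 3 per time point. Mice received the HCl salt in 10% hydroxypropyl-β-cyclodextrin; rats, dogs and monkeys received the TFA salt in PBS.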

Rattus norvegicus [3] = test: Terminal half life in Sprague-Dawley rat at 20 mg/kg, iv; type: ADME, organism-based; set-up: dose 20 mg/kg, route intravenous; conditions: in vivo; summary of the method: as §2
Cynomolgus monkey [4] = test: Cmax in cynomolgus monkey at 1 mg/kg, iv; type: ADME, organism-based, Macaca fascicularis; set-up: dose 1 mg/kg, route intravenous; conditions: in vivo; summary of the method: as §2
Canis familiaris [5] = test: AUC (0 to infinity) in Beagle dog at 1 mg/kg, iv; type: ADME, organism-based, Canis lupus familiaris, Plasma; set-up: time infinity, dose 1 mg/kg, route intravenous; conditions: in vivo; summary of the method: as §2
Mus musculus [6] = test: Toxicity in mouse xenografted with human MDA-MB-231 cells assessed as effect on body weight at 100 mg/kg, po after 28 days; type: organism-based; set-up: dose 100 mg/kg, route oral; conditions: in vivo, 672 h
Summary of the method: (§3)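 MDA-MB-231 cells (1.5 × 10^7, 1:1 Matrigel in PBS) implanted subcutaneously in right flank of female nude mice aged 6–8 weeks; ten per group, mean starting tumor 168 mm3. Oral gavage in PBS vehicle, 4.0 mL/kg, schedules including 10, 50 or 100 mg/kg weekly, 10 mg/kg daily or every third day. Body weights measured twice weekly.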

Rattus norvegicus [7] = test: Terminal half life in Sprague-Dawley rat at 1 mg/kg, iv; type: ADME, organism-based; set-up: dose 1 mg/kg, route intravenous; conditions: in vivo; summary of the method: as §2
Rattus norvegicus [8] = test: Cmax in Sprague-Dawley rat at 1 mg/kg, iv; type: ADME, organism-based; set-up: dose 1 mg/kg, route intravenous; conditions: in vivo; summary of the method: as §2
Canis familiaris [9] = test: Cmax in Beagle dog at 1 mg/kg, iv; type: ADME, organism-based, Canis lupus familiaris; set-up: dose 1 mg/kg, route intravenous; conditions: in vivo; summary of the method: as §2
Canis familiaris [10] = test: Volume of distribution at steady state in Beagle dog at 20 mg/kg, iv; type: ADME, organism-based, Canis lupus familiaris; set-up: dose 20 mg/kg, route intravenous; conditions: in vivo
Summary of the method: (§4)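 Single IV bolus at 1 or 20 mg/kg of TFA salt in phosphate-buffered saline to male Sprague-Dawley rats (n = 3 per dose), Beagle dogs (n = 3 at 1 mg/kg, male; n = 2 at 20 mg/kg, male/female) and male cynomolgus monkeys (n = 3 per dose). Serial plasma to 24 h; LC-MS/MS; non-compartmental analysis.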

Cynomolgus monkey [11] = test: Cmax in cynomolgus monkey at 20 mg/kg, iv; type: ADME, organism-based, Macaca fascicularis; set-up: dose 20 mg/kg, route intravenous; conditions: in vivo; summary of the method: as §2
[12] = Cmax in Beagle dog at 20 mg/kg, iv; type: ADME, organism-based, Canis lupus familiaris; set-up: dose 20 mg/kg, route intravenous; conditions: in vivo; summary of the method: as §2
Rattus norvegicus [13] = test: Volume of distribution at steady state in Sprague-Dawley rat at 1 mg/kg, iv; type: ADME, organism-based; set-up: dose 1 mg/kg, route intravenous; conditions: in vivo; summary of the method: as §4
Cynomolgus monkey [14] = test: AUC (0 to infinity) in cynomolgus monkey at 1 mg/kg, iv; type: ADME, organism-based, Macaca fascicularis, Plasma; set-up: time infinity, dose 1 mg/kg, route intravenous; conditions: in vivo; summary of the method: as §2
Mus musculus [15] = test: Toxicity in po dosed mouse xenografted with human MDA-MB-231 cells assessed as effect on body weight measured on days 28; type: organism-based; conditions: in vivo; summary of the method: as §3
Rattus norvegicus [16] = test: Cmax in Sprague-Dawley rat at 20 mg/kg, iv; type: ADME, organism-based; set-up: dose 20 mg/kg, route intravenous; conditions: in vivo; summary of the method: as §2
MDA-MB-231 = test: Antitumor activity against human MDA-MB-231 cells xenografted in mouse assessed as reduction in tumor volume at 100 mg/kg, po administered once in week measured on day 21 relative to control; set-up: scale not given: the % may be the effect or the level left
Rattus norvegicus [17] = test: Volume of distribution at steady state in Sprague-Dawley rat at 20 mg/kg, iv; type: ADME, organism-based; set-up: dose 20 mg/kg, route intravenous; conditions: in vivo; summary of the method: as §4
Rattus norvegicus [18] = test: AUC (0 to infinity) in Sprague-Dawley rat at 20 mg/kg, iv; type: ADME, organism-based, Plasma; set-up: time infinity, dose 20 mg/kg, route intravenous; conditions: in vivo; summary of the method: as §2
Cynomolgus monkey [19] = test: Terminal half life in cynomolgus monkey at 20 mg/kg, iv; type: ADME, organism-based, Macaca fascicularis; set-up: dose 20 mg/kg, route intravenous; conditions: in vivo; summary of the method: as §2
Cynomolgus monkey [20] = test: AUC (0 to infinity) in cynomolgus monkey at 20 mg/kg, iv; type: ADME, organism-based, Macaca fascicularis, Plasma; set-up: time infinity, dose 20 mg/kg, route intravenous; conditions: in vivo; summary of the method: as §2
Canis familiaris [21] = test: Terminal half life in Beagle dog at 1 mg/kg, iv; type: ADME, organism-based, Canis lupus familiaris; set-up: dose 1 mg/kg, route intravenous; conditions: in vivo; summary of the method: as §2
Canis familiaris [22] = test: AUC (0 to infinity) in Beagle dog at 20 mg/kg, iv; type: ADME, organism-based, Canis lupus familiaris, Plasma; set-up: time infinity, dose 20 mg/kg, route intravenous; conditions: in vivo; summary of the method: as §2
Cynomolgus monkey [23] = test: Volume of distribution at steady state in cynomolgus monkey at 20 mg/kg, iv; type: ADME, organism-based, Macaca fascicularis; set-up: dose 20 mg/kg, route intravenous; conditions: in vivo; summary of the method: as §4
Rattus norvegicus [24] = test: AUC (0 to infinity) in Sprague-Dawley rat at 1 mg/kg, iv; type: ADME, organism-based, Plasma; set-up: time infinity, dose 1 mg/kg, route intravenous; conditions: in vivo; summary of the method: as §2
[25] = Volume of distribution at steady state in Beagle dog at 1 mg/kg, iv; type: ADME, organism-based, Canis lupus familiaris; set-up: dose 1 mg/kg, route intravenous; conditions: in vivo, read-out: Vdss; summary of the method: as §4
Canis familiaris [26] = test: Terminal half life in Beagle dog at 20 mg/kg, iv; type: ADME, organism-based, Canis lupus familiaris; set-up: dose 20 mg/kg, route intravenous; conditions: in vivo; summary of the method: as §2
Mus musculus [27] = test: Cmax in mouse at 100 mg/kg, po; type: ADME, organism-based; set-up: dose 100 mg/kg, route oral; conditions: in vivo; summary of the method: as §1
Cynomolgus monkey [28] = test: Volume of distribution at steady state in cynomolgus monkey at 1 mg/kg, iv; type: ADME, organism-based, Macaca fascicularis; set-up: dose 1 mg/kg, route intravenous; conditions: in vivo; summary of the method: as §4

With `CN[C@@H](C)C(=O)N[C@H](C(=O)N1CCC[C@H]1C(=O)Nc1snnc1-c1ccccc1)C1CCCCC1.O=C(O)C(F)(F)F` the AUC (Mus musculus [1]) was 203.5 µM·h, the “beta t1/2” value (Cynomolgus monkey [2]) was 26.4 min and the “beta t1/2” value (Rattus norvegicus [3]) was 50.4 min. For the same compound, the Cmax (Cynomolgus monkey [4]) was 1.46 µM, the AUC (Canis familiaris [5]) was 2.1 µM·h and the Activity (Mus musculus [6]) was “Toxic”. The “beta t1/2” value (Rattus norvegicus [7]) was 25.8 min, the Cmax (Rattus norvegicus [8]) was 1.1 µM and the Cmax (Canis familiaris [9]) was 3.8 µM. It also gave a Vdss (Canis familiaris [10]) of 1.5 L/kg, a Cmax (Cynomolgus monkey [11]) of 24 µM and a Cmax [12] of 30 µM. The Vdss (Rattus norvegicus [13]) was 2 L/kg, the AUC (Cynomolgus monkey [14]) was 0.71 µM·h and the Activity (Mus musculus [15]) was “>= 5%”. For the same compound, the Cmax (Rattus norvegicus [16]) was 31 µM, the Activity (MDA-MB-231) was 85% and the Vdss (Rattus norvegicus [17]) was 1.7 L/kg. For the same compound, the AUC (Rattus norvegicus [18]) was 25 µM·h, the “beta t1/2” value (Cynomolgus monkey [19]) was 46.2 min and the AUC (Cynomolgus monkey [20]) was 19 µM·h. For the same compound, the “beta t1/2” value (Canis familiaris [21]) was 54 min, the AUC (Canis familiaris [22]) was 36 µM·h and the Vdss (Cynomolgus monkey [23]) was 2.2 L/kg. For the same compound, the AUC (Rattus norvegicus [24]) was 0.51 µM·h, the Vd [25] was 1 L/kg and the “beta t1/2” value (Canis familiaris [26]) was 120 min. For the same compound, the Cmax (Mus musculus [27]) was 53.7 µM and the Vdss (Cynomolgus monkey [28]) was 1.6 L/kg.
